Our source for the Ki and half-life values is ChEMBL document CHEMBL5252514, “Conopeptide-Derived κ-Opioid Agonists (Conorphins): Potent, Selective, and Metabolic Stable Dynorphin A Mimetics with Antinociceptive Properties” (J Med Chem, 2016).

The target in data set [1] is Kappa-type opioid receptor (Homo sapiens, UniProt P41145). Briefly: Displacement of [3H]U69593 from human kappa opioid receptor expressed in CHO-K1 cells incubated for 1 hr by 1450 microbeta scintillation counter analysis. The data set is classed as cell-based. An outline of the steps: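 Membranes from transiently KOR-transfected CHO-K1 cells (~2 µg/well) used in SPA with 3H-U69,593 (1 nM). Competitor ranged 1 pM–10 µM in 50 mM Tris-HCl pH 7.4, 5 mM MgCl2, 0.1% BSA. Incubated 1 h at room temperature with shaking. Nonspecific binding defined with 10 µM dynorphin A. Sigmoidal dose-response fit; at least three independent experiments in triplicate.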
Kappa-type opioid receptor, sequence (P41145 whole entry): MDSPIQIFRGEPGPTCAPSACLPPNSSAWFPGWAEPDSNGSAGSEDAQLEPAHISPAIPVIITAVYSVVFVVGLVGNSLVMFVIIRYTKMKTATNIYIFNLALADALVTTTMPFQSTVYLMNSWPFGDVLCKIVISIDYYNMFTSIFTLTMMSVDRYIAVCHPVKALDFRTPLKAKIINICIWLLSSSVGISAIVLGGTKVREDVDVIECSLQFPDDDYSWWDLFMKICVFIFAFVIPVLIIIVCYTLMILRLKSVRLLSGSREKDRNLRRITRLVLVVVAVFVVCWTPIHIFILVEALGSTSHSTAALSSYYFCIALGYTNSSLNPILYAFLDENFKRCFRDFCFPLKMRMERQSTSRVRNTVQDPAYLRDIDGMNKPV

Data set [2] is described as follows: Metabolic stability in Wistar rat plasma assessed as half life by HPLC analysis. In kind it is ADME, cell-free. A digest of the protocol:
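Peptide at 1 mg/mL in sterile PBS pH 7.4 was mixed 1:1 with thawed, centrifuged Wistar rat plasma supernatant and incubated at 37°C in triplicate. Samples at 0, 1, 2, 3, 4, 6 and 24 h were quenched with acetonitrile and then 2% TFA/water, and analysed by HPLC with inline electrospray MS.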

Where a SMILES comes first, the peptide text is derived from it.

`N=C(N)NCCC[C@@H](NC(=O)[C@@H]1Cc2ccccc2CN1)C(=O)N[C@H](CCCNC(=N)N)C(=O)N[C@@H](CCC(N)=O)C(=O)N[C@@H](CC1CCCCC1)C(=O)N[C@H]1C[Se][Se]C[C@@H](C(N)=O)NC1=O` came in with a Ki in data set [1] of 2.4 nM. In addition, the half-life in data set [2] stood at 6 h.

Consider `N=C(N)NCCC[C@@H](NC(=O)[C@H]1NCCc2ccccc21)C(=O)N[C@H](CCCNC(=N)N)C(=O)N[C@@H](CCC(N)=O)C(=O)N[C@@H](CC1CCCCC1)C(=O)N[C@H]1CSSC[C@@H](C(N)=O)NC1=O`, for which, in data set [1], the affinity corresponds to a Ki of 1.18 nM. The half-life in data set [2] was 0.75 h.

In data set [1], `N=C(N)NCCC[C@@H](NC(=O)[C@@H](CCCNC(=N)N)NC(=O)[C@@H]1CCCN1C(=O)c1ccc(Cl)c(Cl)c1)C(=O)N[C@@H](CCC(N)=O)C(=O)N[C@@H](CS)C(=O)N[C@@H](CC1CCCCC1)C(=O)N[C@H]1CSSC[C@@H](C(N)=O)NC1=O` showed an inhibition constant Ki of 0.98 nM. Also, the half-life in data set [2] turned out to be 1 h.

As to `CC[C@H](C)[C@H](NC(=O)[C@H](CCCNC(=N)N)NC(=O)[C@H](CCCNC(=N)N)NC(=O)[C@H](CC(C)C)NC(=O)[C@H](Cc1ccccc1)NC(=O)CNC(=O)CNC(=O)[C@@H](N)Cc1ccc(O)cc1)C(=O)N[C@@H](CCCNC(=N)N)C(=O)N1CCC[C@H]1C(=O)N[C@@H](CCCCN)C(=O)N[C@@H](CC(C)C)C(=O)N[C@@H](CCCCN)C(=O)N[C@@H](Cc1c[nH]c2ccccc12)C(=O)N[C@@H](CC(=O)O)C(=O)N[C@@H](CC(N)=O)C(=O)N[C@@H](CCC(N)=O)C(N)=O`, the half-life in data set [2] stood at 2 h.

Consider `N=C(N)NCCC[C@H](NC(=O)[C@H](CCCNC(=N)N)NC(=O)[C@@H]1CSSC[C@H](NC(=O)[C@@H](N)CC(N)=O)C(=O)N1)C(=O)N[C@@H](CCC(N)=O)C(=O)N[C@@H](Cc1ccccc1)C(=O)N[C@H]1CSSC[C@@H](C(N)=O)NC1=O` (HELM PEPTIDE1{N.C.C.R.R.Q.F.C.C.[am]}$PEPTIDE1,PEPTIDE1,2:R3-3:R3|PEPTIDE1,PEPTIDE1,8:R3-9:R3$$$V2.0), for which the Ki in data set [1] was 28 nM.

Turning to `CC(C)C[C@H](NC(=O)[C@@H](CCCNC(=N)N)NC(=O)[C@@H](CCCNC(=N)N)NC(=O)[C@@H]1CCCN1C(=O)c1ccccc1)C(=O)N[C@@H](CC1CCCCC1)C(=O)N[C@H]1CSSC[C@@H](C(N)=O)NC1=O`, the inhibitory constant (Ki) in data set [1] came to 1.4 nM.

In turn, `N=C(N)NCCC[C@@H](NC(=O)[C@@H]1CCC(=O)N1)C(=O)N[C@H](CCCNC(=N)N)C(=O)N[C@@H](CCC(N)=O)C(=O)N[C@@H](CC1CCCCC1)C(=O)N[C@H]1CCSSC[C@@H](C(N)=O)NC1=O` registered an inhibitory constant (Ki) in data set [1] of 783 nM. This Ki lies about 560-fold higher than the previous one.

Turning to `N=C(N)NCCC[C@@H](NC(=O)[C@@H](CCCNC(=N)N)NC(=O)[C@@H]1CCCN1C(=O)c1ccccc1)C(=O)N[C@@H](CCC(N)=O)C(=O)N[C@@H](CC1CCCCC1)C(=O)N[C@H]1CSS[C@H]2C[C@@H](C(N)=O)N(C2)C1=O`, in data set [1], the Ki came to 208 nM.

In data set [1], `N=C(N)NCCC[C@H](NC(=O)[C@@H]1CCC(=O)N1)C(=O)N[C@@H](CCCNC(=N)N)C(=O)N[C@@H](CCC(N)=O)C(=O)N[C@@H](CC1CCCCC1)C(=O)N[C@H]1CCCCN(CC(N)=O)C1=O` (HELM PEPTIDE1{[Glp].R.R.Q.[Cha].[NC(=O)CN1CCCC[C@H](N[*:1])C1=O]}$$$$V2.0) gave an inhibitory constant (Ki) of 12900 nM.

Turning to `CC(C)C[C@H](NC(=O)[C@H](CCC(N)=O)NC(=O)[C@H](CCCNC(=N)N)NC(=O)[C@H](CCCNC(=N)N)NC(=O)[C@@H]1CSSC[C@H](NC(=O)[C@@H](N)CC(N)=O)C(=O)N1)C(=O)N[C@H]1CSSC[C@@H](C(N)=O)NC1=O` (HELM PEPTIDE1{N.C.C.R.R.Q.L.C.C.[am]}$PEPTIDE1,PEPTIDE1,2:R3-3:R3|PEPTIDE1,PEPTIDE1,8:R3-9:R3$$$V2.0), affinity in data set [1] was put at a Ki of 24 nM.

Molecule `N=C(N)NCCC[C@@H](NC(=O)[C@@H](CCCNC(=N)N)NC(=O)[C@@H]1CCCN1C(=O)c1ccc(Cl)cc1)C(=O)N[C@@H](CCC(N)=O)C(=O)N[C@@H](CC1CCCCC1)C(=O)N[C@H]1CSSC[C@@H](C(=O)O)NC1=O` showed a Ki in data set [1] of 795 nM.

Turning to `CN(C(=O)[C@H](CC1CCCCC1)NC(=O)[C@H](CCC(N)=O)NC(=O)[C@@H](CCCNC(=N)N)NC(=O)[C@@H](CCCNC(=N)N)NC(=O)[C@@H]1CCCN1C(=O)c1ccccc1)[C@H]1CSSC[C@@H](C(N)=O)NC1=O`, the Ki in data set [1] worked out at 15 nM. Compared with the last molecule, the Ki is about 53-fold lower.

For the molecule `N=C(N)NCCC[C@@H](NC(=O)[C@@H]1CCC(=O)N1)C(=O)N[C@H](CCCNC(=N)N)C(=O)N[C@@H](CCC(N)=O)C(=O)N[C@@H](CC1CCCCC1)C(=O)N[C@H]1CCSSCC[C@@H](C(N)=O)NC1=O`, in data set [1], the affinity corresponds to a Ki of 241 nM. This Ki lies about 16-fold higher than the previous one.

Turning to `N=C(N)NCCC[C@@H](NC(=O)c1cccc(Br)c1)C(=O)N[C@H](CCCNC(=N)N)C(=O)N[C@@H](CCC(N)=O)C(=O)N[C@@H](CC1CCCCC1)C(=O)N[C@H]1CSSC[C@@H](C(N)=O)NC1=O`, in data set [1], affinity was put at a Ki of 5.3 nM.

In the case of `CC[C@H](C)[C@H](NC(=O)[C@H](CCC(N)=O)NC(=O)[C@H](CCCNC(N)=O)NC(=O)[C@H](CCCNC(=N)N)NC(=O)[C@@H]1CSSC[C@H](NC(=O)[C@@H](N)CC(N)=O)C(=O)N1)C(=O)NC1CSSC[C@@H](C(N)=O)NC1=O` (single isomer, unassigned), the affinity in data set [1] corresponds to a Ki of 387 nM.

In data set [1], `N=C(N)NCCC[C@@H](NC(=O)[C@@H](CCCNC(=N)N)NC(=O)[C@@H]1CCCN1C(=O)c1ccccc1)C(=O)N[C@@H](CC(=O)O)C(=O)N[C@@H](CC1CCCCC1)C(=O)N[C@H]1CSSC[C@@H](C(N)=O)NC1=O` had a Ki of 10.2 nM.

Regarding `CC[C@H](C)[C@H](NC(=O)[C@H](CCC(N)=O)NC(=O)[C@H](CCCNC(=N)N)NC(=O)[C@H](CCCCN)NC(=O)[C@@H]1CSSC[C@H](NC(=O)[C@@H](N)CC(N)=O)C(=O)N1)C(=O)N[C@H]1CSSC[C@@H](C(N)=O)NC1=O` (HELM PEPTIDE1{N.C.C.K.R.Q.I.C.C.[am]}$PEPTIDE1,PEPTIDE1,2:R3-3:R3|PEPTIDE1,PEPTIDE1,8:R3-9:R3$$$V2.0), the Ki in data set [1] is 426 nM.

Regarding `CC[C@H](C)[C@H](NC(=O)[C@H](CCC(N)=O)NC(=O)[C@H](CCCNC(=N)N)NC(=O)[C@H](CCCNC(=N)N)NC(=O)[C@@H]1CSSC[C@H](NC(=O)[C@@H](N)Cc2ccc(O)cc2)C(=O)N1)C(=O)N[C@H]1CSSC[C@@H](C(N)=O)NC1=O` (HELM PEPTIDE1{Y.C.C.R.R.Q.I.C.C.[am]}$PEPTIDE1,PEPTIDE1,2:R3-3:R3|PEPTIDE1,PEPTIDE1,8:R3-9:R3$$$V2.0), the Ki in data set [1] stood at 40.3 nM.

In data set [1], `N=C(N)NCCC[C@@H](NC(=O)[C@@H](CCCNC(=N)N)NC(=O)[C@@H]1CCCN1C(=O)c1ccccc1)C(=O)N[C@@H](CCC(=O)O)C(=O)N[C@@H](CC1CCCCC1)C(=O)N[C@H]1CSSC[C@@H](C(N)=O)NC1=O` came in with an inhibitory constant (Ki) of 19.4 nM.

`N=C(N)NCCC[C@@H](NC(=O)c1cccc(Cl)c1)C(=O)N[C@H](CCCNC(=N)N)C(=O)N[C@@H](CCC(N)=O)C(=O)N[C@@H](CC1CCCCC1)C(=O)N[C@H]1CSSC[C@@H](C(N)=O)NC1=O` had a Ki in data set [1] of 6.7 nM.

`C[C@H](NC(=O)[C@@H](CCCNC(=N)N)NC(=O)[C@@H](CCCNC(=N)N)NC(=O)[C@@H]1CCCN1C(=O)c1ccccc1)C(=O)N[C@@H](CC1CCCCC1)C(=O)N[C@H]1CSSC[C@@H](C(N)=O)NC1=O` gave an inhibition constant Ki in data set [1] of 0.29 nM.

As for `N=C(N)NCCC[C@@H](NC(=O)[C@@H]1CCC(=O)N1)C(=O)N[C@H](CCCNC(=N)N)C(=O)N[C@@H](CCC(N)=O)C(=O)N[C@@H](CC1CCCCC1)C(=O)N[C@H]1CSSCC[C@@H](C(N)=O)NC1=O`, in data set [1], the inhibitory constant (Ki) was found to be 1570 nM.

In data set [1], `N=C(N)NCCC[C@@H](NC(=O)[C@@H](CCCNC(=N)N)NC(=O)[C@@H]1CCCN1C(=O)c1ccccc1)C(=O)N[C@@H](CCC(N)=O)C(=O)N[C@@H](CC1CCCCC1)C(=O)N[C@H]1CC(=O)NC[C@@H](C(N)=O)NC1=O` displayed a Ki of 233 nM. This Ki is about 6.7-fold lower than that of the molecule before.
